Experimental data published in ChEMBL document CHEMBL1141586, “Design and optimization of imidazole derivatives as potent CXCR3 antagonists” (Bioorg Med Chem Lett, 2008).
Values after ≈ are worked out from the molar mass of the structure shown.

Legend:
[1] = molecular target: T1, C-X-C chemokine receptor type 3 (Homo sapiens, UniProt P49682); assay: Displacement of [125I]IP10 from human recombinant CXCR3 receptor expressed in IL2-activated human PBMC
T1 sequence (P49682 whole entry): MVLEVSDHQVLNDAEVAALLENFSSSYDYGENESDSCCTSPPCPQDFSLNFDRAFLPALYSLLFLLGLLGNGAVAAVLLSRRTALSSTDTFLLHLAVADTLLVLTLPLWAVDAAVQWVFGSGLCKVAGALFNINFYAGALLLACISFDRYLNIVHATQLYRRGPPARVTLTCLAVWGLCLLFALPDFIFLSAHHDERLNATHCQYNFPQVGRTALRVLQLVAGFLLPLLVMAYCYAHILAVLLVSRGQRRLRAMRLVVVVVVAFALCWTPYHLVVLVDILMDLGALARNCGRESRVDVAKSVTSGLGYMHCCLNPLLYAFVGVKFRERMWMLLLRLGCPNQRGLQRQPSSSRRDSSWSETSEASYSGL

[2] = molecular target: T1, C-X-C chemokine receptor type 3; assay: Displacement of [125I]IP10 from human recombinant CXCR3 receptor expressed in IL2-activated human PBMC in presence of plasma
How it was run: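 PBMC were activated for 14 days with anti-CD3 mAb and recombinant human IL-2, then co-incubated with antagonist and recombinant human 125I-IP10 for 2 h at room temperature in EDTA-anticoagulated human plasma (from frozen stocks). Cells were filter-harvested and bound radioactivity counted by scintillation. IC50 is the mean of three experiments.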

[3] = molecular target: T2, C-X-C chemokine receptor type 3 (Homo sapiens) (UniProt P49682); assay: Antagonist activity at human CXCR3 receptor assessed as ITAC-induced cellular migration in PBMC in presence of plasma; format: functional
T2 sequence (whole entry): T1 sequence (P49682 whole entry)

Liver microsomes = assay: Metabolic stability in human liver microsomes assessed as decrease in glutathione conjugate formation; format: ADME, Microsome; design: scale not given: the % may be the effect or the level left
Rattus norvegicus [4] = assay: Clearance in rat at 0.5 mg/kg, iv; format: ADME, organism-based; design: dose 0.5 mg/kg, route intravenous; conditions: in vivo
How it was run: (§1)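 Rats given a single intravenous dose of 0.5 mg/kg; clearance, AUC and mean residence time derived from plasma exposure; n = 2 animals.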

Rattus norvegicus [5] = assay: AUC in rat at 0.5 mg/kg, iv; format: ADME, organism-based, Plasma; design: dose 0.5 mg/kg, route intravenous; conditions: in vivo; how it was run: as §1
[6] = Mean residence time in rat at 0.5 mg/kg, iv; format: ADME, organism-based; design: dose 0.5 mg/kg, route intravenous; conditions: in vivo; how it was run: as §1
[7] = AUC in rat at 2 mg/kg, po; format: ADME, organism-based; design: dose 2 mg/kg, route oral; conditions: plasma
[8] = Mean residence time in rat at 2 mg/kg, po; format: ADME, organism-based; design: dose 2 mg/kg, route oral; conditions: in vivo
[9] = Oral bioavailability in rat at 2 mg/kg; format: ADME, organism-based; conditions: in vivo
[10] = Solubility at pH 7.4; format: physicochemical; conditions: buffer
How it was run: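 10 mM DMSO stock added to pH 7.4 assay buffer, final DMSO about 1%. Compound concentration in the supernatant is measured.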

[11] = Membrane permeability by PAMPA assay; format: ADME; conditions: read-out: permeability
How it was run: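 PAMPA: passive permeation across an artificial phospholipid bilayer membrane; result expressed in 10^-6 cm/s.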

Compound	IC50 [1] [nM]	IC50 [2] [nM]	Activity [3] [nM]	further results
CCOc1ccc(-n2cc(-c3ccccc3)nc2[C@@H](C)N(CCS(=O)(=O)CC)C(=O)Cn2nnc(-c3ccc(F)cc3)n2)cc1	5	47		
CCOc1ccc(-n2cc(-c3ccccc3)nc2[C@@H](C)N(CCCS(=O)(=O)CC)C(=O)Cc2ccc(F)c(C(F)(F)F)c2)cc1	2.4	18		
CCOc1ccc(-n2cc(-c3ccccc3)nc2[C@@H](C)N(CCS(=O)(=O)CC)C(=O)Cn2cnc(-c3ccccc3)c2)cc1	4.8	24		
CCS(=O)(=O)CCN(C(=O)Cc1ccc(F)c(C(F)(F)F)c1)[C@H](C)c1nc(C2CC2)cn1-c1ccc(C#N)cc1	6.6	37	53	CL (Rattus norvegicus [4]): 3.3 L/h/kg; AUC (Rattus norvegicus [5]): 149 µg·h/L; MRT [6]: 60 min; AUC [7]: 95 µg·h/L; MRT [8]: 2.4 h; bioavailability [9]: 16%; solubility [10]: 32 µg/mL (≈ 55.5 µM); Papp [11]: 5.1 ×10⁻⁶ cm/s; Activity (Liver microsomes): 44%
CCS(=O)(=O)CCN(C(=O)Cc1ccc(F)c(C(F)(F)F)c1)[C@H](C)c1nc(C2CC2)c(C(F)F)n1-c1ccc(C#N)cc1	12	18	20	CL (Rattus norvegicus [4]): 2.2 L/h/kg; AUC (Rattus norvegicus [5]): 237 µg·h/L; MRT [6]: 54 min; AUC [7]: 456 µg·h/L; MRT [8]: 2.4 h; bioavailability [9]: 48%; Activity (Liver microsomes): 0%
CCOc1ccc(-n2cc(-c3ccccc3)nc2[C@@H](C)N(CCS(=O)(=O)CC)C(=O)Cn2nnc(-c3ccccc3)n2)cc1	9.4	69		
CCS(=O)(=O)CCN(C(=O)Cc1ccc(F)c(C(F)(F)F)c1)[C@H](C)c1nc(C2CC2)c(Cl)n1-c1ccc(C#N)cc1	7.8	24	80	CL (Rattus norvegicus [4]): 2.3 L/h/kg; AUC (Rattus norvegicus [5]): 219; MRT [6]: 78 min; AUC [7]: 225 µg·h/L; MRT [8]: 5.4 h; bioavailability [9]: 26%; Activity (Liver microsomes): 0%
CCOc1ccc(-n2cc(-c3ccccc3)nc2[C@@H](C)N(C[C@@H]2CCCN2C)C(=O)Cc2ccc(F)c(C(F)(F)F)c2)cc1	6.4	31		
CCOc1ccc(-n2ccnc2[C@@H](C)N(Cc2cccnc2)C(=O)Cc2ccc(F)c(C(F)(F)F)c2)cc1	1800			
CCOc1ccc(-n2cc(-c3ccccc3)nc2[C@@H](C)N(CCS(=O)(=O)CC)C(=O)Cn2nnc(-c3ccc(C(F)(F)F)cc3)n2)cc1	2.1	19		
CCS(=O)(=O)CCN(C(=O)Cc1ccc(F)c(C(F)(F)F)c1)[C@H](C)c1nc(C2CC2)c(CF)n1-c1ccc(C#N)cc1	8	28	119	
CCS(=O)(=O)CCN(C(=O)Cc1ccc(F)c(C(F)(F)F)c1)[C@H](C)c1nc(C2CC2)c(-c2ccccc2)n1-c1ccc(C#N)cc1	752	10000		
CCOc1ccc(-n2cc(-c3ccccc3)nc2[C@@H](C)N(C[C@H]2CCCN2)C(=O)Cc2ccc(F)c(C(F)(F)F)c2)cc1	46	36		
CCS(=O)(=O)CCN(C(=O)Cc1ccc(F)c(C(F)(F)F)c1)[C@H](C)c1nc(C(C)C)cn1-c1ccc(C#N)cc1	2.6	19	54	

Continued by falling IC50 [1], values first:

IC50 [1] [nM]	IC50 [2] [nM]	Activity [3] [nM]	Compound	further results
80	1180		CCOc1ccc(-n2cc(-c3ccccc3)nc2[C@@H](C)N(Cc2ccccn2)C(=O)Cc2ccc(F)c(C(F)(F)F)c2)cc1	
72	276		CCS(=O)(=O)CCN(C(=O)Cc1ccc(F)c(C(F)(F)F)c1)[C@H](C)c1nc(C2CC2)c(C#N)n1-c1ccc(C#N)cc1	Activity (Liver microsomes): 0%
44	1660		CCOc1ccc(-n2cc(-c3ccccc3)nc2[C@@H](C)N(CCS(=O)(=O)CC)C(=O)Cn2nnc(C3CC3)n2)cc1	
40	1120		CCOc1ccc(-n2cc(-c3ccccc3)nc2[C@@H](C)N(CCS(=O)(=O)CC)C(=O)Cn2ccc(C(F)(F)F)n2)cc1	
35	129		CCOc1ccc(-n2cc(-c3ccccc3)nc2[C@@H](C)N(Cc2ccncc2)C(=O)Cc2ccc(F)c(C(F)(F)F)c2)cc1	
19	45	268	CCS(=O)(=O)CCN(C(=O)Cc1ccc(F)c(C(F)(F)F)c1)[C@H](C)c1nc(C2CC2)c(C(F)(F)F)n1-c1ccc(C#N)cc1	Activity (Liver microsomes): 0%
14	81		CCOc1ccc(-n2cc(-c3ccccc3)nc2[C@@H](C)N(C[C@H]2CCCN2C)C(=O)Cc2ccc(F)c(C(F)(F)F)c2)cc1	
11	20		CCOc1ccc(-n2cc(-c3ccccc3)nc2[C@@H](C)N(C[C@@H]2CCCN2)C(=O)Cc2ccc(F)c(C(F)(F)F)c2)cc1	
11	202		CCOCCN(C(=O)Cc1ccc(F)c(C(F)(F)F)c1)[C@H](C)c1nc(-c2ccccc2)cn1-c1ccc(OCC)cc1	
11	91		CCOc1ccc(-n2cc(-c3ccccc3)nc2[C@@H](C)N(Cc2cccnc2)C(=O)Cc2ccc(F)c(C(F)(F)F)c2)cc1	
10	33	113	CCS(=O)(=O)CCN(C(=O)Cc1ccc(F)c(C(F)(F)F)c1)[C@H](C)c1nc(C2CC2)c(CO)n1-c1ccc(C#N)cc1	Activity (Liver microsomes): 1%
7.1	45		CCOc1ccc(-n2cc(-c3ccccc3)nc2[C@@H](C)N(CCS(=O)(=O)CC)C(=O)Cc2ccc(OC(F)(F)F)cc2)cc1	
5.6	49		CCOc1ccc(-n2cc(-c3ccccc3)nc2[C@@H](C)N(CCS(=O)(=O)CC)C(=O)Cn2cc(-c3ccccc3)nn2)cc1	
4	43	33	CCS(=O)(=O)CCN(C(=O)Cc1ccc(F)c(C(F)(F)F)c1)[C@H](C)c1nc(-c2ccccn2)cn1-c1ccc(C#N)cc1	
3.8	22	45	C=Cc1c(C2CC2)nc([C@@H](C)N(CCS(=O)(=O)CC)C(=O)Cc2ccc(F)c(C(F)(F)F)c2)n1-c1ccc(C#N)cc1	Activity (Liver microsomes): 8%
3.2	16	29	CCc1c(C2CC2)nc([C@@H](C)N(CCS(=O)(=O)CC)C(=O)Cc2ccc(F)c(C(F)(F)F)c2)n1-c1ccc(C#N)cc1	Activity (Liver microsomes): 14%
2.5	21	100	CCS(=O)(=O)CCN(C(=O)Cc1ccc(F)c(C(F)(F)F)c1)[C@H](C)c1nc(C(C)(C)C)cn1-c1ccc(C#N)cc1	
2.3	29	91	CCS(=O)(=O)CCN(C(=O)Cc1ccc(F)c(C(F)(F)F)c1)[C@H](C)c1nc(-c2cccnc2)cn1-c1ccc(C#N)cc1	
0.7	14	10	CCS(=O)(=O)CCN(C(=O)Cc1ccc(F)c(C(F)(F)F)c1)[C@H](C)c1nc(-c2ccccc2)cn1-c1ccc(C#N)cc1	CL (Rattus norvegicus [4]): 5.5 L/h/kg; AUC (Rattus norvegicus [5]): 92 µg·h/L; MRT [6]: 18 min; AUC [7]: 11 µg·h/L; MRT [8]: 0.9 h; bioavailability [9]: 3%; solubility [10]: 0.5 µg/mL (≈ 0.816 µM); Papp [11]: 0.9 ×10⁻⁶ cm/s
0.4	4.5		CCOc1ccc(-n2cc(-c3ccccc3)nc2[C@@H](C)N(CCS(=O)(=O)CC)C(=O)Cc2ccc(F)c(C(F)(F)F)c2)cc1	
